The list is not random: actives were taken first. Their share in the collection is about 3%.
CendR NRP1 mod: modulators of CendR peptide binding to NRP-1, primary screen, biochemical, fluorescence polarization, uHTS; FAM-RPARPAR peptide binding to NRP-1; inhibition, % at 25 µM; AID 602438, 2012; Neuropilin-1 (Homo sapiens), O14786; hit rate 0.85% among 360,000;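 active means inhibition or corrected inhibition above about 18%, plus a signal ratio from 0.5 to 1.5, limit read from the data, passing the limit was not always enough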
Target sequence (O14786 whole entry, looked up): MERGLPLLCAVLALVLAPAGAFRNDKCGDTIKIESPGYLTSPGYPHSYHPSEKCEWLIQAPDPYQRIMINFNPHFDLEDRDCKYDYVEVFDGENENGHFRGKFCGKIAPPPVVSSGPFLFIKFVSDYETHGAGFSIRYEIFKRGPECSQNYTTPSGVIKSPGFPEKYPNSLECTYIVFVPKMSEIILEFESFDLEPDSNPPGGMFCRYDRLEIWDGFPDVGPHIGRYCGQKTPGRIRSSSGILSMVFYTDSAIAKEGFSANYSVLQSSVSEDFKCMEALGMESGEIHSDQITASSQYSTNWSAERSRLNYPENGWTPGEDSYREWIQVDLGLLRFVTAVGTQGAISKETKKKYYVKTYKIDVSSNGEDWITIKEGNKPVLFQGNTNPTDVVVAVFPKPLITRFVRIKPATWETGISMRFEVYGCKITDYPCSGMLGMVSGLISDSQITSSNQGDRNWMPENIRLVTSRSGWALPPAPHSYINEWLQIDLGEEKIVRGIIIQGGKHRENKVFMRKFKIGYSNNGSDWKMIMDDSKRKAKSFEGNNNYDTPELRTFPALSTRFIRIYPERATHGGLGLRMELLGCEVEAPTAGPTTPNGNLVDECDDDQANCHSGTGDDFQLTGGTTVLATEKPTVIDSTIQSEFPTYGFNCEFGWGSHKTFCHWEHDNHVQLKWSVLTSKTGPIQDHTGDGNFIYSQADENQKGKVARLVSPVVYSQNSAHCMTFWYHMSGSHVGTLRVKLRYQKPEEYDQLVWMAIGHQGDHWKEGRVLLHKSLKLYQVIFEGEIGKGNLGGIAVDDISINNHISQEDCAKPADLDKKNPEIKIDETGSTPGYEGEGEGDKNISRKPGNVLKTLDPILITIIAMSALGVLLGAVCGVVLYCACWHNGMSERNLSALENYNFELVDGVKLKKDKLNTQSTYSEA
HIF act: HIF pathway transcriptional activators, primary screen, cell-based, U2OS HRE-luciferase, luminescence; hit rate 0.32% among 300,000; activation, % at 7.5 µM (by protocol); U2OS HRE-luciferase reporter; normalized: DMSO 0%, desferrioxamine 100%;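 active means mean activation of at least 10% of the iron chelator positive control signal, with at least half of replicates also reaching 10%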
V-ATPase pH: regulators of yeast V-ATPase proton pumping, primary screen, pHLuorin cytosolic pH fluorescence; response, % at 10 µM; hit rate 0.37% among 350,000; S. cerevisiae; in the data active means response mostly above about 7.3%, no sharp cut-off; inactive means mostly below about 5.4%; further: actives read high
T cruzi repl: inhibitors of intracellular T. cruzi growth, primary screen, luminescence, NIH3T3 host cells | hit rate 1.4% among 300,000 | T. cruzi beta-gal in NIH3T3, 90 h | inhibition, % (concentration not given with the values);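 active means mean inhibition across valid replicates above about 55%, limit read from the data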;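 further: signal also drops with host cell toxicity which is not excluded here; 0% = plate median of DMSO wells and 100% = zero luminescence signal; higher percent means less beta-gal luminescence so fewer parasites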
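Material: NIH/3T3 host cells with β-galactosidase reporter T. cruzi; Input: 5,000 host fibroblasts per well; Medium: DMEM, 2% fetal bovine serum; Compound: 50 nL DMSO compound solution per well; Schedule: 3 h host attachment, then at least 90 h co-culture; Detection: luminescent β-galactosidase signal after 60 min lysis.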
Yeast superoxide: reduction of superoxide in aged yeast, primary screen, HTS | superoxide response (% of plate mean), % at 10 µM | hit rate 0.18% among 330,000 | S. cerevisiae aged cells, superoxide DHE fluorescence; active compounds read low;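 active means superoxide response under a set limit, about three screen SD below normal, cut at about 65% in these data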;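 further: yeast aged for seven days with compound at 30 °C before DHE staining; 100% = average MFI of all compound-treated wells on the plate with controls excluded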
AI-2 QS mod: Vibrio harveyi AI-2 quorum sensing modulators, primary screen, JMH597 strain, luminescence/OD600 ratio | activity change, % at 7.5 µM | hit rate 0.4% among 300,000 | AID 2094, 2009 | Vibrio harveyi JMH597 AI-2 luminescence/OD600 ratio, 9 h; active compounds read low; strain lacks LuxN and CqsS sensors; 0 = neutral-control median; in the data active means activity change below about -75%, passing the limit was not always enough;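 further: luminescence divided by OD600 gain over 9 h not by final OD600 alone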
Starred values were filed as active, the others as inactive.

How did COc1ccc2c(c1)c(CC(=O)Nc1nnc(C3CC3)s1)c(C)n2C(=O)c1ccc(Cl)cc1 do in these assays?
CendR NRP1 mod: -27.9; HIF act: 7.3; V-ATPase pH: -0.7; T cruzi repl: 56.7*; Yeast superoxide: 81.2; AI-2 QS mod: 11.3

What do the screens show for `CCn1nnnc1SCC(=O)N1CCCc2ccccc21`?
CendR NRP1 mod: -3.4; HIF act: -1.8; V-ATPase pH: 24.1*; T cruzi repl: 1.2; Yeast superoxide: 93.6; AI-2 QS mod: 27.7

Results for CCOC(=O)[C@H]1[C@H]2COc3cc(OC)ccc3[C@@H]2N2C(=O)CN(Cc3ccco3)C(=O)[C@@]12C ?
CendR NRP1 mod: 9.5; V-ATPase pH: 5.8; Yeast superoxide: 81.0

What do the screens show for `COc1ccc(N2CCN(Cc3nnnn3C3CCCCC3)CC2)cc1`?
CendR NRP1 mod: 22.6*; HIF act: -0.3; V-ATPase pH: -1.6; T cruzi repl: 14.6; Yeast superoxide: 102.9; AI-2 QS mod: 26.2

Results for COc1ccc(-c2csc(N3C(=N)SCC3=O)n2)cc1 ?
CendR NRP1 mod: 17.7; HIF act: 1.6; V-ATPase pH: 1.0; T cruzi repl: 0.3; Yeast superoxide: 103.6; AI-2 QS mod: 26.8

What do the screens show for `CCOC(=O)CN1C(=O)N[C@@H](c2ccccc2)[C@@H](C(=O)OC)[C@H]1C`?
CendR NRP1 mod: 10.7; HIF act: -0.6; V-ATPase pH: -2.4; T cruzi repl: -20.5; Yeast superoxide: 73.5; AI-2 QS mod: 11.4

What do the screens show for `CCN(CC)c1ncnc2c1ncn2[C@H]1CN(Cc2ccccc2)C[C@@H](CO)O1`?
CendR NRP1 mod: -6.7

How did Cc1ccccc1C(=O)Nc1nnc(-c2ccc(F)cc2)o1 do in these assays?
CendR NRP1 mod: -8.8; HIF act: -0.1; V-ATPase pH: -6.7; T cruzi repl: 18.4; Yeast superoxide: 99.7; AI-2 QS mod: -82.2*

Results for Cc1noc(C)c1S(=O)(=O)Nc1ccc(C(C)C)cc1 ?
CendR NRP1 mod: 17.6*; HIF act: -1.0; V-ATPase pH: 0.0; T cruzi repl: 7.6; Yeast superoxide: 85.7; AI-2 QS mod: 22.3

What do the screens show for `CCS(=O)(=O)Nc1ccc(-c2ccc(NS(=O)(=O)CC)c(OC)c2)cc1OC`?
CendR NRP1 mod: -7.0; HIF act: -0.4; V-ATPase pH: -1.5; T cruzi repl: -4.9; Yeast superoxide: 104.9; AI-2 QS mod: 6.1

What do the screens show for `Cc1cccc(-n2nc([N+](=O)[O-])c(=NCc3cccnc3)n2O)c1`?
CendR NRP1 mod: 2.1; HIF act: 1.7; V-ATPase pH: -3.1; T cruzi repl: 54.8*; Yeast superoxide: 97.0; AI-2 QS mod: 39.4

Results for COCCN1C(=O)/C(=C2/C(=O)N(CC(=O)Nc3ccccc3Cl)c3ccccc32)SC1=S ?
CendR NRP1 mod: 28.1*; HIF act: 0.1; V-ATPase pH: 3.7; T cruzi repl: -18.6; Yeast superoxide: 105.5; AI-2 QS mod: 15.0

Results for O=C1NC[C@H](CCCCN2C[C@H](Cc3ccccc3)N(CC3CCCCC3)C(=O)C2=O)N(CC2CCCCC2)C1=O ?
CendR NRP1 mod: -1.2

Results for Cc1ccc(/C=N/n2c(-c3ccncc3)n[nH]c2=S)cc1 ?
CendR NRP1 mod: -5.1; HIF act: 0.0; V-ATPase pH: 1.5; T cruzi repl: 4.0; AI-2 QS mod: 41.7

What do the screens show for `Cc1ccc(-c2c[n+](CC(=O)c3ccc(Br)cc3)c3n2CCCCC3)cc1`?
CendR NRP1 mod: 3.2; HIF act: 0.3; V-ATPase pH: 1.2; T cruzi repl: 73.6*; Yeast superoxide: 103.5; AI-2 QS mod: 20.1

How did CCc1nnc(NC(=O)c2ccc(S(=O)(=O)N3CCCc4ccccc43)cc2)o1 do in these assays?
CendR NRP1 mod: -8.5; HIF act: 0.1; V-ATPase pH: -1.8; T cruzi repl: 59.8*; Yeast superoxide: 136.4; AI-2 QS mod: 13.4

Results for O=C(COc1cccc2ccccc12)Nc1cc(Cl)ccc1C(=O)O ?
CendR NRP1 mod: -22.6; HIF act: -0.8; V-ATPase pH: 2.2; T cruzi repl: -10.5; Yeast superoxide: 104.7; AI-2 QS mod: 16.9

Results for S=C(Nc1ccc(Cl)c(Cl)c1)N1CCOCC1 ?
CendR NRP1 mod: 9.3; HIF act: -0.9; V-ATPase pH: 0.3; T cruzi repl: -16.9; Yeast superoxide: 90.0; AI-2 QS mod: 1.2

Results for N#Cc1c2ccc([N+](=O)[O-])cc2[n+]([O-])n1-c1ccccc1 ?
CendR NRP1 mod: 8.2; V-ATPase pH: 27.9*; Yeast superoxide: 73.9

Results for C[C@@H]1CN([C@H](C)CO)C(=O)c2cc(Br)cnc2O[C@H]1CN(C)C(=O)Nc1ccc2c(c1)OCO2 ?
CendR NRP1 mod: -0.9; V-ATPase pH: 3.8

What do the screens show for `CC(=N)c1c(O)cc(C)oc1=O`?
CendR NRP1 mod: 19.4*; V-ATPase pH: 0.2

What do the screens show for `CCOC(=O)c1[nH]c(C)c(C(=O)NCC2CCCO2)c1C` (stereo unspecified)?
CendR NRP1 mod: 22.3*; HIF act: -2.4; V-ATPase pH: 2.5; T cruzi repl: -12.8; Yeast superoxide: 87.4; AI-2 QS mod: 28.1

How did Cc1cc(C)nc(SCc2ccc(C(=O)N/N=C/c3ccccn3)cc2)n1 do in these assays?
CendR NRP1 mod: 4.9; HIF act: 1.4; V-ATPase pH: -2.1; T cruzi repl: -0.3; Yeast superoxide: 96.7; AI-2 QS mod: 27.5

Results for CC(/C=C/c1ccccc1)=N\NC(=O)CCc1ccccc1 ?
CendR NRP1 mod: 23.9*; HIF act: 0.1; V-ATPase pH: 0.3; T cruzi repl: -10.7; Yeast superoxide: 105.5; AI-2 QS mod: 35.2

What do the screens show for `CCOC(=O)c1ccc(NC(=O)C(C)N2C(=O)c3ccccc3C2=O)cc1` (stereo unspecified)?
CendR NRP1 mod: -18.8; HIF act: -0.2; V-ATPase pH: -2.0; T cruzi repl: -12.7; Yeast superoxide: 95.7; AI-2 QS mod: 21.2

What do the screens show for `C=CCN(C(=O)CCc1ccccc1OC)c1nc(-c2ccc(S(C)(=O)=O)cc2)cs1`?
CendR NRP1 mod: -6.6; HIF act: -34.3; V-ATPase pH: 3.6; T cruzi repl: 66.2*; Yeast superoxide: 103.4; AI-2 QS mod: 14.1

How did COc1ccc(C(=O)C2CCCN(C(=O)c3c4c(nn3C)CCCC4)C2)cc1F (stereo unspecified) do in these assays?
CendR NRP1 mod: 17.4; HIF act: -0.6; V-ATPase pH: 2.2; T cruzi repl: -18.3; Yeast superoxide: 114.0; AI-2 QS mod: 23.1

Results for O=C(NCc1ccccc1)C(c1cccnc1)N(C(=O)c1ccccn1)c1ccccc1F (stereo unspecified) ?
CendR NRP1 mod: 26.2*; HIF act: -0.2; V-ATPase pH: -2.8; T cruzi repl: -9.7; Yeast superoxide: 81.9; AI-2 QS mod: 31.1

Results for O=C(c1cccc(S(=O)(=O)N2CCOCC2)c1)N1CCN(c2ccc(F)cc2)CC1 ?
CendR NRP1 mod: -5.1; HIF act: 0.0; V-ATPase pH: 17.7*; T cruzi repl: -0.3; Yeast superoxide: 87.8; AI-2 QS mod: 12.1

Compound activity: PubChem, several laboratories
